Assay [1] relates to A-375. In words: Cell cycle arrest in human A375 cells assessed as accumulation at S phase at 1 uM by FACS analysis. The format is functional. In short, it runs like this:
(§1)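 A375 cells were exposed to compound for 24 h, and cell cycle distribution was measured by FACS. The sub-G1 peak (labelled G0) was scored as the apoptotic cell percentage and compared with untreated control cells.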
In general terms: In flow cytometry, cells or beads pass a laser one at a time.

The next assay relates to MCF7. In words: Cytotoxicity against human MCF7 cells after 48 hrs by SRB assay. The format is functional. The note with it: MCF7, 48 h. An outline of the steps:
(§2)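 Sulforhodamine B assay estimating cell density from cellular protein content, run on human cancer lines of lung, breast, oral, colon, cervix, ovary and prostate origin, with GI50 values derived.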
For orientation: In SRB staining, fixed cells bind dye roughly in proportion to their protein.

The next assay has as its system HOP-62. In words: Cytotoxicity against human HOP62 cells after 48 hrs by SRB assay. Format: functional. The note with it: HOP-62, 48 h. An outline of the steps:
as §2

For a further assay, the system named is COLO 205. In words: Cytotoxicity against human COLO205 cells after 48 hrs by SRB assay. The format is functional. Conditions: COLO 205, 48 h. In short, it runs like this:
as §2

Assay [2] has as its system A-375. In words: Cell cycle arrest in human A375 cells assessed as accumulation at G0/G1 phase at 1 uM by FACS analysis. Format: functional. In short, it runs like this:
as §1

A further assay relates to SiHa. The experiment in a line: Cytotoxicity against human SiHa cells after 48 hrs by SRB assay. Format: functional. An outline of the steps: as §2
The test system of a further assay is KB. The experiment in a line: Cytotoxicity against human KB cells after 48 hrs by SRB assay. Format: functional. In short, it runs like this:
as §2

The next assay relates to A2780. The experiment in a line: Cytotoxicity against human A2780 cells after 48 hrs by SRB assay. Conditions: A2780, 48 h. The format is functional. An outline of the steps: as §2
Assay [3] has as its system A-375. In words: Induction of apoptosis in human A375 cells assessed as cells in dub G1 phase at 1 uM after 24 hrs by FACS analysis. The format is functional. An outline of the steps: as §1
In another assay the test system is PC-3. The experiment in a line: Cytotoxicity against human PC3 cells after 48 hrs by SRB assay. The format is functional. The note with it: PC-3, 48 h. An outline of the steps: as §2
The subject of assay [4] is A-375. In words: Antitumor activity against human A375 cells assessed as cell viability at 1 uM after 24 hrs by MTT assay. Format: functional, cell-based. In general terms: Formazan colour is commonly taken as a measure of viable cells.
Assay [5] in a line: Cytotoxicity against human Gurav cells after 48 hrs by SRB assay. The format is functional. An outline of the steps:
as §2

Assay [6] relates to A-375. In words: Induction of apoptosis in human A375 cells assessed as caspase 3 activation at 1 uM after 24 hrs by fluorimetry. Format: functional, cell-based. An outline of the steps: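 Caspase-3 activity in treated A375 cells was measured by fluorimetry relative to untreated cells.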
A further assay relates to A549. In words: Cytotoxicity against human A549 cells after 48 hrs by SRB assay. The format is functional. The note with it: A549, 48 h. In short, it runs like this: as §2
The test system of assay [7] is A-375. In words: Cell cycle arrest in human A375 cells assessed as accumulation at G2/M phase at 1 uM by FACS analysis. The format is functional. In short, it runs like this:
as §1

Another assay concerns ZR-75-1. In words: Cytotoxicity against human ZR-75-1 cells after 48 hrs by SRB assay. The format is functional. Conditions: ZR-75-1, 48 h. In short, it runs like this:
as §2

A short description of assay [8]: Cytotoxicity against human DWD cells after 48 hrs by SRB assay. The format is functional. An outline of the steps: as §2

Each structure is given as a SMILES string. Where a name gives a salt, the structure may show the parent alone. Active and inactive are the calls of the source. The calls are words filed in the database; no cut-off is given here.

What is called GI50 is the concentration giving 50% growth inhibition. Low readings indicate greater sensitivity of the cells, high ones lower sensitivity of the cells.

Consider `COc1cc2c(cc1O)N=C[C@@H]1CCCN1C2=O`, for which the Activity in the assay with A-375 [1] was 23.08%; with A-375 [2], 67.67%; in the assay with A-375 [3], 2.683%; with A-375 [7], 12.19%. Besides, the concentration for 50% growth inhibition (GI50) amounted to 170 nM in the assay with MCF7; 150 nM in the assay with HOP-62; 110 nM with COLO 205; 170 nM in the assay on SiHa; 170 nM in the assay on KB; 140 nM with A2780. Besides, the GI50 is 200 nM in the assay on PC-3, 160 nM in assay [5] and 160 nM with A549. Further, the outcome with A-375 [4] and in the assay with A-375 [6] was Active.
Take `O=C(c1ccccc1NCc1coc2ccccc2c1=O)N1CCNCC1`: the Activity stood at 18.53% in the assay with A-375 [1], 68.39% in the assay on A-375 [2], 1.15% in the assay with A-375 [3] and 15.45% with A-375 [7]. Also, the result with A-375 [4] was Active.
On the same counts, the results for `O=C(c1ccccc1NCc1ccc2ccccc2c1)N1CCNCC1` are 14.56%, 72.22%, 1.233%, 14.78% and “Active”.
Take `COc1cc2c(cc1OCCCN1CCN(C(=O)c3ccccc3NCc3ccncc3)CC1)N=C[C@@H]1CCCN1C2=O`: the GI50 in the assay on MCF7 was 130 nM; in the assay on HOP-62, 2200 nM; with COLO 205 it was 190 nM; with ZR-75-1, 180 nM; with SiHa it was 1800 nM; with KB it was 150 nM. The GI50 with A2780 is 190 nM; in assay [8], 170 nM; in the assay with PC-3, 1800 nM; in assay [5], 180 nM; in the assay with A549, 2000 nM.
Consider `COc1cc2c(cc1OCCCCCN1CCN(C(=O)c3cc(Cl)ccc3NCc3coc4ccccc4c3=O)CC1)N=C[C@@H]1CCCN1C2=O`, for which the concentration for 50% growth inhibition (GI50) turned out to be 150 nM in the assay on MCF7; 1800 nM in the assay on HOP-62; 2300 nM in the assay with COLO 205; 160 nM in the assay on ZR-75-1; 160 nM in the assay with SiHa; 160 nM with KB. In addition, the GI50 is 180 nM in the assay with A2780; 170 nM in assay [8]; 160 nM in the assay with PC-3; 170 nM in assay [5]; 170 nM in the assay with A549.
For the molecule `COc1cc2c(cc1OCCCCCCN1CCN(C(=O)c3ccccc3NCc3ccc4ccccc4c3)CC1)N=C[C@@H]1CCCN1C2=O`, the 50% growth inhibitory concentration (GI50) came out at 140 nM in the assay on MCF7; 1900 nM in the assay on HOP-62; 180 nM in the assay with COLO 205; 160 nM in the assay on ZR-75-1; 150 nM in the assay on SiHa; 150 nM with KB. The GI50 with A2780 was 190 nM; in [8] it was 160 nM; in the assay on PC-3 it was 150 nM; in assay [5], 170 nM; with A549 it was 170 nM.
With `COc1cccc2c1C(=O)c1c(O)c3c(c(O)c1C2=O)C[C@@](O)(C(=O)CO)C[C@@H]3O[C@H]1C[C@H](N)[C@H](O)[C@H](C)O1` [DOXORUBICIN HYDROCHLORIDE], the concentration for 50% growth inhibition (GI50) in the assay on MCF7 came to 170 nM; in the assay on HOP-62, 140 nM; with COLO 205, 140 nM; with SiHa, 170 nM; with KB it was 170 nM; with A2780, 160 nM. The GI50 in assay [8] amounted to 100 nM; in assay [5] it was 170 nM.
With `COc1cc2c(cc1OCCCCCN1CCN(C(=O)c3ccccc3NCc3cc(OC)c(OC)c(OC)c3)CC1)N=C[C@@H]1CCCN1C2=O`, the GI50 is 140 nM with MCF7; 1900 nM in the assay on HOP-62; 2200 nM in the assay on COLO 205; 160 nM in the assay with ZR-75-1; 170 nM in the assay on SiHa; 140 nM in the assay with KB. Further, the 50% growth inhibitory concentration (GI50) in the assay with A2780 was 160 nM; in [8], 140 nM; in the assay on PC-3, 140 nM; in assay [5], 160 nM; with A549, 1900 nM.
Turning to `COc1cc2c(cc1OCCCCCCN1CCN(C(=O)c3ccccc3NCc3cc(OC)c(OC)c(OC)c3)CC1)N=C[C@@H]1CCCN1C2=O`, the GI50 stood at 140 nM with MCF7; 1900 nM with HOP-62; 160 nM in the assay on COLO 205; 180 nM with ZR-75-1; 1800 nM with SiHa; 150 nM with KB. Besides, the GI50 came out at 170 nM with A2780; 150 nM in assay [8]; 160 nM in the assay with PC-3; 170 nM in assay [5]; 180 nM with A549.
On to `COc1cc2c(cc1OCCCN1CCN(C(=O)c3ccccc3NCc3ccc4ccccc4c3)CC1)N=C[C@@H]1CCCN1C2=O`, for which the Activity came to 6.32% in the assay on A-375 [1], 83.66% with A-375 [2], 5.486% in the assay with A-375 [3] and 6.32% in the assay with A-375 [7]. For the same molecule, the 50% growth inhibitory concentration (GI50) was determined as 140 nM with MCF7; 1700 nM in the assay with HOP-62; 180 nM with COLO 205; 150 nM in the assay on ZR-75-1; 160 nM in the assay with SiHa; 150 nM in the assay on KB. Also, the concentration for 50% growth inhibition (GI50) worked out at 170 nM in the assay with A2780; 140 nM in assay [8]; 140 nM in the assay with PC-3; 170 nM in assay [5]; 170 nM in the assay on A549. Further, the result in the assay with A-375 [4] and in the assay on A-375 [6] was Active.
Regarding `COc1cc2c(cc1OCCCN1CCN(C(=O)c3ccccc3NCc3cc(OC)c(OC)c(OC)c3)CC1)N=C[C@@H]1CCCN1C2=O`, the 50% growth inhibitory concentration (GI50) in the assay on MCF7 stood at 140 nM; with HOP-62, 2100 nM; in the assay with COLO 205 it was 170 nM; in the assay with ZR-75-1 it was 170 nM; in the assay with SiHa, 170 nM; in the assay on KB, 150 nM. Further, the GI50 with A2780 worked out at 180 nM; in [8], 150 nM; in the assay with PC-3, 160 nM; in assay [5], 170 nM; with A549, 2000 nM.
As to `COc1cc2c(cc1OCCCCCCN1CCN(C(=O)c3ccccc3NCc3ccncc3)CC1)N=C[C@@H]1CCCN1C2=O`, the concentration for 50% growth inhibition (GI50) worked out at 150 nM with MCF7; 25000 nM with HOP-62; 2600 nM in the assay on COLO 205; 2000 nM in the assay with ZR-75-1; 1900 nM in the assay with SiHa; 150 nM with KB. Further, the GI50 with A2780 was 190 nM; in assay [8], 170 nM; in the assay with PC-3 it was 1800 nM; in assay [5], 180 nM; with A549, 2200 nM.
For the molecule `COc1cc2c(cc1OCCCCCN1CCN(C(=O)c3cc(Cl)ccc3NCc3ccc4ccccc4c3)CC1)N=C[C@@H]1CCCN1C2=O`, the concentration for 50% growth inhibition (GI50) worked out at 140 nM with MCF7; 2000 nM in the assay with HOP-62; 29000 nM with COLO 205; 180 nM in the assay on ZR-75-1; 1800 nM in the assay on SiHa; 140 nM in the assay with KB. Besides, the 50% growth inhibitory concentration (GI50) in the assay with A2780 amounted to 180 nM; in assay [8], 170 nM; with PC-3, 170 nM; in [5], 170 nM; in the assay with A549, 2000 nM.
Regarding `COc1cc2c(cc1OCCCCCN1CCN(C(=O)c3ccccc3NCc3ccncc3)CC1)N=C[C@@H]1CCCN1C2=O`, the GI50 worked out at 160 nM with MCF7; 2300 nM in the assay with HOP-62; 25000 nM in the assay on COLO 205; 2000 nM in the assay with ZR-75-1; 1800 nM with SiHa; 150 nM in the assay on KB. Besides, the GI50 in the assay on A2780 worked out at 170 nM; in [8], 150 nM; with PC-3 it was 170 nM; in [5] it was 170 nM; with A549, 2000 nM.
